The test system of assay [1] is Panel NCI-60 (60 carcinoma cell lines). As to the kind of experiment: Cytostatic effect against human cancer cell line; (Range=-4.01 to -5.65). Type of assay: functional. The note with it: read-out: Log TGI (converted). An outline of the steps:
(§1)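 NCI 60 human tumour cell line panel, entered after a three-cell-line prescreen. Five concentrations at 10-fold dilutions: 10-4, 10-5, 10-6, 10^-7 and 10^-8 M. Results given as log values of growth inhibitory power (GI50) and cytostatic effect.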

The test system is the same in assay [2]. The assay is described as follows: Growth inhibitory power against human cancer cell line; (Range=-4.04 to -6.08). Format: functional. A digest of the protocol: as §1
For assay [3] the test system is unchanged. The assay is described as follows: Cytotoxic effect against human cancer cell line; (Range=-4.01 to -5.01). Type of assay: functional. A digest of the protocol: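 NCI 60-cell-line panel, tested at five 10-fold dilutions from 10^-4 M down to 10^-8 M. Results are expressed as log values of growth inhibitory power (GI50) and cytostatic effect.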
Assay [4] is filed under the species Rattus norvegicus. The assay is described as follows: Inhibitory effect on mitochondrial respiration in […]-uncoupled rat liver mitochondria; Activity measured as succinate-O2 activity adding succinate. Type of assay: functional. An outline of the steps:
(§2)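 Isolated coupled rat liver mitochondria; compound at 35 µM. Oxygen consumption was measured polarographically with a Clark electrode. Reactions were started with a saturating amount of substrate: glutamate/malate (NADH-O2), succinate (succinate-O2) or ascorbate/TMPD (Complex IV). The uncoupled rate was obtained by adding 2,4-dinitrophenol. The respiratory control index was also derived. Rates are in ngA oxygen/min/mg protein, mean of five and eight independent measures.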

The species entered for assay [5] is Rattus norvegicus. As to the kind of experiment: Inhibitory effect on mitochondrial respiration in […]-uncoupled rat liver mitochondria; Activity measured as NADH-O2 activity adding glutamate/malate. Type of assay: functional. A digest of the protocol:
as §2

The species named for assay [6] is Rattus norvegicus. The assay is described as follows: Compound was tested against rat liver mitochondria respiration; Activity as respiratory control index measured as succinate-O2 activity adding succinate. Format: functional. An outline of the steps:
as §2

Assay [7] is filed under the species Rattus norvegicus. As to the kind of experiment: Compound was tested against rat liver mitochondria respiration; Activity as respiratory control index measured as NADH-O2 activity adding glutamate/malate. Type of assay: functional. An outline of the steps: as §2
The species entered for assay [8] is Rattus norvegicus. As to the kind of experiment: Inhibitory effect on mitochondrial respiration in […]-uncoupled rat liver mitochondria; Activity measured as TMPD test complex IV activity adding ascorbate. Format: functional. An outline of the steps: as §2
Assay [9] is filed under the species Rattus norvegicus. As to the kind of experiment: Compound was tested against rat liver mitochondria respiration; Activity as respiratory control index measured as TMPD test complex IV activity adding ascorbate. Type of assay: functional. An outline of the steps:
as §2

The next assay concerns K562. As to the kind of experiment: Growth inhibitory power against human leukemia (K-562)cell line. Type of assay: functional. An outline of the steps:
as §1

The next assay has as its system RXF 393. As to the kind of experiment: Growth inhibitory power against human renal (RXF 393) cell line. Type of assay: functional. An outline of the steps:
as §1

The test system of another assay is COLO 205. The assay is described as follows: Growth inhibitory power against human colon (COLO 205) cell line. Format: functional. An outline of the steps:
as §1

A further assay relates to OVCAR-3. The assay is described as follows: Growth inhibitory power against human ovarian (OVCAR-3) cell line cell line. Type of assay: functional. An outline of the steps: as §1
For assay [10], the species on record is Rattus norvegicus. As to the kind of experiment: Inhibitory effect on mitochondrial respiration in coupled rat liver mitochondria at 35 uM concentration measured as succinate-O2 activity adding succinate; State 3.
For assay [11], the species on record is Rattus norvegicus. The assay is described as follows: Inhibitory effect on mitochondrial respiration in coupled rat liver mitochondria at 35 uM concentration measured as succinate-O2 activity adding succinate; State 4.
The species named for assay [12] is Rattus norvegicus. As to the kind of experiment: Inhibitory effect on mitochondrial respiration in coupled rat liver mitochondria at 35 uM concentration measured as NADH-O2 activity adding glutamate/malate; State 4.
Assay [13] is filed under the species Rattus norvegicus. As to the kind of experiment: Inhibitory effect on mitochondrial respiration in coupled rat liver mitochondria at 35 uM concentration measured as NADH-O2 activity adding glutamate/malate; State 3.
The species named for assay [14] is Rattus norvegicus. The assay is described as follows: Inhibitory effect on mitochondrial respiration in coupled rat liver mitochondria at 35 uM concentration measured as TMPD test complex IV activity adding ascorbate; State 3.
Assay [15] is filed under the species Rattus norvegicus. As to the kind of experiment: Inhibitory effect on mitochondrial respiration in coupled rat liver mitochondria at 35 uM concentration measured as TMPD test complex IV activity adding ascorbate; State 4.

A word on the TGI: it is the concentration at which net growth stops. For orientation: GI50 means the concentration giving 50% growth inhibition. For `COc1ccc(-c2nc3sccn3c2/C=N/N=C(N)N)cc1OC`, in assay [1], the TGI is < 2240 nM. In assay [2], the GI50 is < 832 nM. In [3], the LC50 (50% lethal concentration) was < 9770 nM.
`COc1cc(OC)c([N+](=O)[O-])cc1-c1nc2sccn2c1/C=N/N=C(N)N`: the TGI in assay [1] is < 2240 nM. In addition, the GI50 in [2] was < 832 nM. In assay [3], the LC50 (50% lethal concentration) was < 9770 nM.
With `O=C1C=CC(=O)c2c1ncc1c2nc2sccn21`, the TGI in assay [1] was < 2240 nM. Also, the GI50 in assay [2] is < 832 nM. Moreover, the LC50 (50% lethal concentration) in assay [3] is < 9770 nM.
As to `COc1ccc(OC)c([N+](=O)[O-])c1-c1nc2sc(C)cn2c1/C=N/N=C(N)N`, the TGI in [1] was < 2240 nM. Further, the GI50 in assay [2] was < 832 nM. The LC50 (50% lethal concentration) in [3] is < 9770 nM.
Consider `COc1cc([N+](=O)[O-])c(OC)cc1-c1nc2sc(C)cn2c1/C=N/N=C(N)N`, for which the TGI in assay [1] was < 2240 nM. The GI50 in assay [2] is < 832 nM. For the same compound, the LC50 (50% lethal concentration) in [3] is < 9770 nM.
As to `COc1ccc(OC)c([N+](=O)[O-])c1-c1nc2sc(Cl)cn2c1/C=N/N=C(N)N`, in [1], the TGI is < 2240 nM. Further, in assay [2], the GI50 was < 832 nM. In addition, in assay [3], the LC50 (50% lethal concentration) was < 9770 nM.
Consider `COc1ccc(OC)c([N+](=O)[O-])c1-c1nc2n(c1/C=N/N=C(N)N)CCS2`, for which, in assay [1], the TGI was < 2240 nM. For the same compound, the GI50 in assay [2] is < 832 nM. Moreover, in assay [3], the LC50 (50% lethal concentration) is < 9770 nM.
As to `COc1cc([N+](=O)[O-])c(OC)cc1-c1nc2scc(C)n2c1/C=N/N=C(N)N`, the TGI in assay [1] was < 2240 nM. In [2], the GI50 was < 832 nM. Besides, in assay [3], the LC50 (50% lethal concentration) was < 9770 nM.
`COc1cc([N+](=O)[O-])c(OC)cc1-c1nc2sccn2c1/C=N/NC(=N)N`: the concentration for total growth inhibition (TGI) in [1] was < 2240 nM. Besides, in [2], the GI50 is < 832 nM. Moreover, the LC50 (50% lethal concentration) in assay [3] is < 9770 nM.
As for `COc1ccc(OC)c(-c2nc3sccn3c2/C=N/N=C(N)N)c1`, the TGI in [1] was < 2240 nM. Further, the GI50 in assay [2] was < 832 nM. The LC50 (50% lethal concentration) in [3] is < 9770 nM.
Regarding `COc1cc([N+](=O)[O-])c(OC)cc1-c1nc2n(c1/C=N/N=C(N)N)CCS2`, the TGI in assay [1] was < 2240 nM. Further, the GI50 in assay [2] was < 832 nM. In assay [3], the LC50 (50% lethal concentration) was < 9770 nM.
For `COc1ccc(OC)c([N+](=O)[O-])c1-c1nc2sccn2c1/C=N/N=C(N)N`, the TGI in assay [1] is < 2240 nM. Moreover, the GI50 in [2] was < 832 nM. Further, the LC50 (50% lethal concentration) in [3] was < 9770 nM.
Take `CCCc1cn2c(/C=N/N=C(N)N)c(-c3c(OC)ccc(OC)c3[N+](=O)[O-])nc2s1`: the TGI in [1] is < 2240 nM. In addition, in [2], the GI50 was < 832 nM. Also, the LC50 (50% lethal concentration) in assay [3] was < 9770 nM.
`COc1ccc(OC)c([N+](=O)[O-])c1-c1nc2scc(C)n2c1/C=N/N=C(N)N`: the TGI in assay [1] was < 2240 nM. In assay [2], the GI50 was < 832 nM. Also, the LC50 (50% lethal concentration) in assay [3] was < 9770 nM.
Regarding `N=C(N)/N=N/c1ccc(NNC(=N)N)c2ncc3c(nc4sccn43)c12`, in assay [1], the TGI was < 2240 nM. In assay [2], the concentration for 50% growth inhibition (GI50) was < 832 nM. The LC50 (50% lethal concentration) in assay [3] was < 9770 nM.
Take `N=C(N)N/N=C/c1c(-c2cc(O)ccc2O)nc2sccn12`: the TGI in assay [1] was < 2240 nM. In addition, the GI50 in assay [2] is < 832 nM. Besides, the LC50 (50% lethal concentration) in [3] was < 9770 nM.
The like results for `COc1cc([N+](=O)[O-])c(OC)cc1-c1nc2sc(C)c(C)n2c1/C=N/N=C(N)N` were, in that order, < 2240 nM, < 832 nM and < 9770 nM.
As for `COc1cc2ncc3c(nc4sccn43)c2cc1OC`, the TGI in assay [1] was < 2240 nM. For the same compound, the GI50 in [2] is < 832 nM. For the same compound, the LC50 (50% lethal concentration) in [3] was < 9770 nM.
Take `COc1cc([N+](=O)[O-])c(OC)cc1-c1nc2sc(Cl)cn2c1/C=N/N=C(N)N`: the Actvity (ngAoxigen/min/mg of RLM) was found to be 81.7 in the assay filed under Rattus norvegicus [4]; 74.2 in the assay filed under Rattus norvegicus [5]; 158 in the assay filed under Rattus norvegicus [8]; 54.9 in the assay filed under Rattus norvegicus [10]; 33.4 in the assay filed under Rattus norvegicus [11]; 23.1 in the assay listed under Rattus norvegicus [12]. In addition, the Actvity (ngAoxigen/min/mg of RLM) is 47.7 in the assay listed under Rattus norvegicus [13], 142 in the assay filed under Rattus norvegicus [14] and 98 in the assay listed under Rattus norvegicus [15]. Besides, the Actvity in the assay listed under Rattus norvegicus [6] was 1.7; in the assay filed under Rattus norvegicus [7], 2.3; in the assay filed under Rattus norvegicus [9] it was 1.5. For the same compound, the GI50 with K562 was 1910 nM; in the assay on RXF 393 it was 1450 nM; in the assay with COLO 205, 1550 nM; with OVCAR-3, 589 nM.
On to `N=C(N)N/N=C/c1c(-c2ccc(O)c(O)c2)nc2sccn12`, for which the TGI in [1] is < 2240 nM. The GI50 in assay [2] is < 832 nM. The LC50 (50% lethal concentration) in [3] was < 9770 nM.
The like results for `COc1cc(-c2nc3sccn3c2/C=N/N=C(N)N)c([N+](=O)[O-])cc1OC` were, in that order, < 2240 nM, < 832 nM and < 9770 nM.
As to `COc1ccc(OC)c2c1ncc1c2nc2sccn21`, the TGI in [1] was < 2240 nM. In addition, in [2], the GI50 was < 832 nM. The LC50 (50% lethal concentration) in assay [3] was < 9770 nM.
On to `CC(/C=N/NC(=N)N)=N/NC(=N)N`, for which the Actvity (ngAoxigen/min/mg of RLM) was 169 in the assay listed under Rattus norvegicus [4]; 106 in the assay listed under Rattus norvegicus [5]; 156 in the assay listed under Rattus norvegicus [8]; 141 in the assay listed under Rattus norvegicus [10]; 39.2 in the assay listed under Rattus norvegicus [11]; 17.9 in the assay filed under Rattus norvegicus [12]. The Actvity (ngAoxigen/min/mg of RLM) stood at 80 in the assay filed under Rattus norvegicus [13], 128 in the assay filed under Rattus norvegicus [14] and 91.1 in the assay listed under Rattus norvegicus [15]. The Actvity in the assay filed under Rattus norvegicus [6] is 3.7; in the assay filed under Rattus norvegicus [7], 4.9; in the assay listed under Rattus norvegicus [9], 1.7.
For `COc1ccc(OC)c([N+](=O)[O-])c1-c1nc2sc(C)c(C)n2c1/C=N/N=C(N)N`, the TGI in assay [1] is < 2240 nM. The GI50 in assay [2] is < 832 nM. Further, the LC50 (50% lethal concentration) in [3] was < 9770 nM.

The record behind these values is ChEMBL document CHEMBL1143617, “Potential antitumor agents. 37. Synthesis and antitumor activity of guanylhydrazones from imidazo[2,1-b]thiazoles and from the new heterocyclic system thiazolo[2',3':2,3]imidazo[4,5-c]quinoline” (2005).
